# Calls of active or inactive are those of the source. The calls are words filed in the database; no cut-off is given here.
# Experiments:
# Rattus norvegicus [1] = species on record: Rattus norvegicus; assay: Agonist activity indicated by a statistically significant increase in ventral prostate gland weight compared, to control animals; NA means no statistically significant increase in ventral prostate weight compared to controls.; format: functional, organism-based
# Procedure, shortened: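 Male rats castrated at 24 days of age, groups of five. Killed 24 h after the final dose. Seminal vesicles and ventral prostate dissected, cleaned and weighed. Value is ventral prostate weight in mg, compared with castrated vehicle controls for statistical significance.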
# Rattus norvegicus [2] = species on record: Rattus norvegicus; assay: Effective dose required to inhibit 50 percent of androgen hormone activity in intact rat; format: functional
# Procedure, shortened: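 Rats dosed with vehicle 0.5% polysorbate. Killed 24 h after the last dose; seminal vesicles dissected, blotted and weighed. Percent inhibition uses a cumulative castrate control group as the 100% effect. ED50 taken from dose-response curves.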
# Rattus norvegicus [3] = assay: Percent inhibition of androgen hormone activity in rat at 50 mg/kg; format: functional
# Procedure, shortened: (§1)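 Rats dosed with vehicle 0.5% polysorbate. Killed 24 h after the last dose; seminal vesicles dissected, blotted and weighed. […] Percent inhibition uses a cumulative castrate control group as the 100% effect. ED50 taken from dose-response curves.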
# Rattus norvegicus [4] = assay: Percent inhibition of androgen hormone in rat at 25 mg/kg; format: functional; procedure, shortened: as §1
# Rattus norvegicus [5] = assay: Percent inhibition of androgen hormone in rat at 50 mg/kg; format: functional; procedure, shortened: as §1
# Rattus norvegicus [6] = assay: Effect of compound on LH level on 14-day dosing in intact rats; No statistically significant difference from control; format: functional, organism-based
# Rattus norvegicus [7] = assay: Effect of compound on testosterone hormone level on 14-day dosing in intact rats at 25 mg/kg.; format: functional
# Rattus norvegicus [8] = assay: Effect of compound on LH level on 14-day dosing in intact rats 25 mg/kg; format: functional
# Rattus norvegicus [9] = assay: Effect of compound on testosterone hormone level on 14-day dosing in intact rats; No statistically significant difference from controls; format: functional, organism-based
# Rattus norvegicus [10] = assay: Effect of compound on testosterone hormone level on 14-day dosing in intact rats; format: functional
# Rattus norvegicus [11] = assay: Effect of compound on LH level on 14-day dosing in intact rats; format: functional
compound,measurement,setting,value
CC(O)(CSc1ccc(F)cc1)C(=O)Nc1ccc(C#N)c(C(F)(F)F)c1 (centres undefined),Weight,Rattus norvegicus [1],Not significant
same,ED50,Rattus norvegicus [2],0.5 mg/kg
CC(O)(CSc1ccccc1)C(=O)Nc1ccc([N+](=O)[O-])cc1 (centres undefined),inhibition in vivo at 50 mg/kg,Rattus norvegicus [3],11%
CC(O)(CSc1ccccc1)C(=O)Nc1ccc(Cl)c(Cl)c1 (centres undefined),inhibition in vivo at 25 mg/kg,Rattus norvegicus [4],44%
CC(O)(CS(=O)(=O)c1ccc(F)cc1)C(=O)Nc1ccc([N+](=O)[O-])c(C(F)(F)F)c1 (centres undefined),ED50,Rattus norvegicus [2],0.4 mg/kg
CC(O)(CSc1ccccc1)C(=O)Nc1ccc(Cl)c([N+](=O)[O-])c1 (centres undefined),Weight,Rattus norvegicus [1],Not significant
same,inhibition in vivo at 50 mg/kg,Rattus norvegicus [5],36%
CC(O)(CS(=O)(=O)c1ccc(F)cc1)C(=O)Nc1ccc(C#N)c(C(F)(F)F)c1 (centres undefined) [BICALUTAMIDE],Weight,Rattus norvegicus [1],inactive
same,LH,Rattus norvegicus [6],inactive
same,ED50,Rattus norvegicus [2],0.5 mg/kg
same,Testosterone,Rattus norvegicus [7],3.97 ng/mL
same,LH,Rattus norvegicus [8],1.04 ng/mL
same,Testosterone,Rattus norvegicus [9],inactive
CC(C)C(=O)Nc1ccc([N+](=O)[O-])c(C(F)(F)F)c1 [FLUTAMIDE],Weight,Rattus norvegicus [1],inactive
same,ED50,Rattus norvegicus [2],2 mg/kg
same,Testosterone,Rattus norvegicus [7],7.61 ng/mL
same,LH,Rattus norvegicus [8],9 ng/mL
same,Testosterone,Rattus norvegicus [10],<0.01 ng/mL
same,LH,Rattus norvegicus [11],<0.01 ng/mL

# Reference: ChEMBL document CHEMBL1124294, “Nonsteroidal antiandrogens. Synthesis and structure-activity relationships of 3-substituted derivatives of 2-hydroxypropionanilides” (1988)
